Consider 7 molecules from ChEMBL document CHEMBL1133536, “Cation substitution in cationic phosphonolipids: a new concept to improve transfection activity and decrease cellular toxicity” (J Med Chem, 2000).

Data set [1] in a line: In vivo toxic effect of alanine aminotransferase (ALAT) was determined 24 hr after mice were injected with 50 microg of pTG11033 plasmid complexed with compound into serum with DOPE. The format is ADME, organism-based. To be noted: mouse. In a few lines: (§1)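 Female Swiss mice, 6 weeks old, given one 200 µL tail-vein injection of cationic phosphonolipid/pTG11033 lipoplexes (lipid:DNA charge ratio 4, 50 µg DNA per animal). Lipoplexes were held 30 min at room temperature beforehand. Serum was taken from coagulated blood 24 h later and transaminases measured on an automated analyser. Results are mean (SEM) of 6 animals. TI = transfected/control mouse transaminase level.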

Data set [2] is described as follows: (§2) In vivo toxic effect of alanine aminotransferase (ALAT) was determined 24 hr after mice were injected with 50 microg of pTG11033 plasmid complexed with compound into serum with cholesterol. Set-up: unit not given beside the values. To be noted: mouse. The format is ADME, organism-based. In a few lines:
as §1

The nature of data set [3]: In vivo toxic effect of alanine aminotransferase (ALAT) was determined 24 hr after mice were injected with 50 microg of pTG11033 plasmid complexed with compound into serum without co-lipid. In kind it is ADME, organism-based. Particulars: mouse. In a few lines:
as §1

Data set [4] has as its target T1, Aspartate aminotransferase, mitochondrial (Mus musculus) (UniProt P05202).
T1 sequence (whole entry): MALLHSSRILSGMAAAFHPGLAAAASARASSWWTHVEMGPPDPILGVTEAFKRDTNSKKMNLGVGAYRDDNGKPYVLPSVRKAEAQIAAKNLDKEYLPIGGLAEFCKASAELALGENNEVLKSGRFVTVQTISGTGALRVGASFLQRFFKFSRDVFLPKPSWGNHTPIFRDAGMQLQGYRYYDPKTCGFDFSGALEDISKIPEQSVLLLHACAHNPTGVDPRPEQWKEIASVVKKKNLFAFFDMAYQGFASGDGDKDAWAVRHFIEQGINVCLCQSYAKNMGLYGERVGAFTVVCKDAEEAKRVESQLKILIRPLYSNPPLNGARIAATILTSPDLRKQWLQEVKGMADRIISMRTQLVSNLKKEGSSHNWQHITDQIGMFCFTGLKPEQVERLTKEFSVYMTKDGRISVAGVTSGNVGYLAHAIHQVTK
Nature of the data set: In vivo toxic effect as serum aspartate aminotransferase (ASAT) 24 hr after 50 ug pTG11033 plasmid injection without co-lipid into mice. The format is functional, organism-based. In a few lines: as §1

The target in data set [5] is T1, Aspartate aminotransferase, mitochondrial (Mus musculus). The data set is described as follows: In vivo toxic effect as serum aspartate aminotransferase (ASAT) 24 hr after DOPE complexed 50 ug pTG11033 plasmid injection into mice. The format is functional, organism-based. In a few lines:
as §1

Data set [6] has the same target. The data set is described as follows: In vivo toxic effect as serum aspartate aminotransferase (ASAT) 24 hr after cholesterol complexed 50 ug pTG11033 plasmid injection into mice. In kind it is functional, organism-based. In a few lines:
as §1

Data set [7] shares this target. Nature of the data set: Toxicity index as ratio of serum ASAT levels in transfected and control mice. In kind it is functional. In a few lines:
as §1

Data set [8] is described as follows: as §2. In kind it is ADME, organism-based. To be noted: mouse. In a few lines:
as §1

Where “and” joins values, the source holds several entries; their conditions need not be identical. Equal entries are not always repeated.

For `CCCCCCCCCCCCCCOP(=O)(C[N+](C)(C)C)OCCCCCCCCCCCCCC.[I-]`, the Toxicity in data set [1] was 31; in data set [2], 24; in data set [3] it was 25; in data set [4], 80; in data set [5], 130; in data set [6], 75. Besides, the TI in data set [7] was 1.12 [middle of 4 runs].
In the case of `CCCCCCCC/C=C\CCCCCCCC(=O)OCC(C[N+](C)(C)C)OC(=O)CCCCCCC/C=C\CCCCCCCC.[Cl-]` (stereo not given), the Toxicity in data set [1] was 74; in data set [2], 37; in data set [3], 70; in data set [4], 657; in data set [5], 275; in data set [6] it was 255.
For the molecule `CCCCCCCCCCCCCCOP(=O)(CC[As+](C)(C)C)OCCCCCCCCCCCCCC.[I-]`, the Toxicity in data set [1] was found to be 34; in data set [3] it was 26; in data set [8] it was 41; in data set [4], 79; in data set [5] it was 155; in data set [6] it was 190. For the same molecule, the TI in data set [7] is 1.47 [middle of 4 runs].
Turning to `CCCCCCCCCCCCCCOP(=O)(CC[P+](C)(C)C)OCCCCCCCCCCCCCC.[I-]`, the Toxicity in data set [1] amounted to 39; in data set [2], 34; in data set [3], 55; in data set [4], 120; in data set [5], 145; in data set [6] it was 174. Further, the TI in data set [7] was 1.69 (2×) and 2.39 and 2.45.
With `CCCCCCCC/C=C/CCCCCCCCOP(=O)(CC[As+](C)(C)C)OCCCCCCCC/C=C/CCCCCCCC.[I-]`, the Toxicity in data set [1] is 36; in data set [2], 172; in data set [3], 35; in data set [4] it was 225; in data set [5], 303; in data set [6], 600.
For the molecule `CCCCCCCC/C=C/CCCCCCCCOP(=O)(CC[P+](C)(C)C)OCCCCCCCC/C=C/CCCCCCCC.[I-]`, the Toxicity in data set [1] turned out to be 65; in data set [3], 35; in data set [8], 184; in data set [4], 250; in data set [5] it was 646; in data set [6], 685.
For `CCCCCCCC/C=C/CCCCCCCCOP(=O)(C[N+](C)(C)C)OCCCCCCCC/C=C/CCCCCCCC.[I-]`, the Toxicity was 30 in data set [1]; 70 in data set [2]; 250 in data set [3]; 900 in data set [4]; 125 in data set [5]; 225 in data set [6].
